From PubChem
This excerpt belongs to a sample that is enriched for hits.
D1 allo mod: allosteric modulators of human D1 dopamine receptor | P21728 | HEK293 D1, CRE-luciferase, dopamine EC30 potentiation; actives deviate in either direction | B-score at 10 µM | actives 5.9% (n = 58,000) | AID 641;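 active means luminescence count or its row- and column-corrected plate score outside the 99.7% band of the plate's sample wells, on either side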
Target sequence (P21728 whole entry, looked up): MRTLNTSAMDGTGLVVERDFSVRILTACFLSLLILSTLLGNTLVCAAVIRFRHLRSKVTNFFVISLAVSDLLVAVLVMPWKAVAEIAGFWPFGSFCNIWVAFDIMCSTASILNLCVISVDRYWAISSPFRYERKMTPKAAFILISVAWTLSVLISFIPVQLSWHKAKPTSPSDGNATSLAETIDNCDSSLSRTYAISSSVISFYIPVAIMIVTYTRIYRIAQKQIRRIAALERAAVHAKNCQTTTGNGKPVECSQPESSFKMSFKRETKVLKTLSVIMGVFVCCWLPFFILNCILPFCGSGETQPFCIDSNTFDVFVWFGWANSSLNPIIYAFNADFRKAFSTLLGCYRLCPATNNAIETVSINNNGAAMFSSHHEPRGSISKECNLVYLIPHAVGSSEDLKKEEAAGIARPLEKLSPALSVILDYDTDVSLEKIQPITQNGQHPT
hDAT+cocaine: changed human dopamine transporter uptake under cocaine IC80; Q01959; LLC-PK1 hDAT cells, [14C]-dopamine uptake with cocaine IC80; actives deviate in either direction; B-score at 10 µM; actives 1.3% (n = 110,000); AID 449768;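 active means Z score or B-score, a plate-position-corrected score, falls beyond the plate's 99.7% confidence bounds, in either direction; inactive means both scores lie inside the 99.7% bounds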;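 further: scored against the spread of the other compound wells on the same plate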
WNV NS2B-NS3 inh: WNV NS2B-NS3 proteinase inhibition; P06935; WNV NS2B-NS3 protease, fluorogenic substrate Ex360/Em465; hits give low values; z-score (no concentration beside the values); actives 0.18% (n = 65,000); AID 577; in the data active means z-score below about -3
AP complement: orthogonal test for alternative complement pathway inhibitors. Human serum alternative complement pathway, LPS-coated ELISA, C3 deposition; tested in compound mixtures. inhibition, % at 5 µM. actives 0.08% (n = 62,000). AID 1235;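 active means inhibition above 30% in each of the two pooled mixtures holding the compound, so the lower value exceeds 30%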;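 further: 0% = serum in Mg-EGTA without compound and 100% = EDTA serum blank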
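Medium: diluted human serum in Mg2+-EGTA GVB++. Assay system: human serum complement alternative pathway, C3 deposition onto LPS. Also added: Plate-bound LPS. Technique: Anti-C3 ELISA, OD 450 nm. Measure: percent inhibition. Incubation: 1 h at 37 °C. Dosing: 5 µM each compound, pools of ten, 50 µM per pool.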
D1 PAM confirm: confirmation of human D1 dopamine receptor allosteric modulators; shares compounds with D1 allo mod; HEK293 D1 CRE-luciferase, dopamine EC30 potentiation; hits give high values; luminescence at 10 µM; actives 88% (n = 2,200); AID 642;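 active means luminescence in either of two replicates above the same-plate mean plus 3 SD of the low-dose dopamine control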
D1 no dopamine: D1 (human) signaling in absence of dopamine; shares compounds with D1 allo mod; HEK293 D1 CRE-luciferase, luminescence, no dopamine; hits give high values; luminescence at 10 µM; actives 0.8% (n = 1,900); AID 646; in the data active means luminescence above about 3900
Isoprot counter: counter-screen for D1 modulators: isoproterenol response in HEK293 cells; actives 63% (n = 2,200); luminescence at 10 µM; shares compounds with D1 allo mod; HEK293 D1 CRE-luciferase, isoproterenol EC30 counter-screen; hits give high values;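 active means luminescence in either replicate above plate mean of wells with a partly effective reference agonist dose plus 3 SD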;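 further: isoproterenol raises cAMP through native beta-adrenoceptor Gs so signal bypasses D1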
An asterisk follows results filed as active; . = not tested or not shown.

SMILES	D1 allo mod	hDAT+cocaine	WNV NS2B-NS3 inh	AP complement	D1 PAM confirm	D1 no dopamine	Isoprot counter
CC1(C(=O)NC2CCCCC2)CCC(=O)N1Cc1cccnc1 (stereo unspecified)	7.5*	-1.7	0.8	12	4868	1504	2740
CCCCc1[nH]nc2c1C1(C(=O)N(CC)c3ccccc31)C(C#N)=C(N)O2 (stereo unspecified)	16*	-0.13	-0.62	-11	13864*	1676	3384*
N#Cc1c(NC(=O)CSc2nnc(-c3ccncc3)n2CC2CCCO2)sc2c1CCCC2 (stereo unspecified)	1.9	2.5	-1.4	3	.	.	.
N#Cc1c(N)nc(-c2ccccc2)nc1-c1ccccc1	18*	-0.16	-0.89	12	18844*	1712	3052
Cc1nc2ccccc2c(=O)n1NC(=O)COc1ccccc1	-2.9*	-0.44	1.4	.	.	.	.
COc1ccc(-c2nn3cnnc3s2)cc1OC	13*	-0.78	0.94	5	16540*	1640	5880*
COC(=O)c1sccc1NC(=O)c1cc(OC)cc(OC)c1	.	-8*	.	.	.	.	.
CNc1nc(Sc2ccc(C)cc2)cc(C(F)(F)F)n1	.	1	.	.	.	.	.
CCOC(=O)c1oc2ccccc2c1NC(=O)c1cccc(OC)c1OC	16*	-0.16	-0.42	3	20936*	1800	4908*
Cc1ccccc1C(=O)c1cccn1CC(=O)NCc1ccco1	-0.13	0.019	1.2	-4	.	.	.
COc1cc2c(cc1OC)-c1cc(Nc3ccc4c(c3)OCCO4)nc(=O)n1CC2	24*	0.85	-0.25	9	13360*	1788	12024*
O=C(COc1ccccc1)Nc1ccc(OC(F)(F)C(F)F)c(NC(=O)COc2ccccc2)c1	.	-0.53	.	.	.	.	.
O=C(Nc1ccccc1Cl)N1CCN(c2ccc3nnc(-c4ccccc4)n3n2)CC1	5.4*	0.38	-0.53	16	14068*	.	4436*
Cc1cc(C)c2nc(N3CCC(C(=O)N4CCCC4)CC3)sc2c1	3.5*	1.6	0.19	10	5940	1656	2920
CCC(Sc1nc2n[nH]c(C)c2c(=N)n1-c1cc(Cl)ccc1C)C(=O)N1CCOCC1 (stereo unspecified)	6.4*	0.35	0.62	-15	12280*	1844	6516*
COc1cc(-c2nnc3n2N=C(c2ccccc2)CS3)cc(OC)c1OC	1.9*	0.38	-0.81	6	7188*	1768	3664*
CC1(c2ccc(Cl)cc2)NC(=O)N(CC(=O)NC(=O)NCc2ccco2)C1=O (stereo unspecified)	0.52	0.81	-0.34	13	.	.	.
Cc1cc(CNC(=O)C2(C(F)(F)F)C/C(=C\Cc3ccccc3)CCCO2)nn1C (stereo unspecified)	.	-0.74	.	.	.	.	.
COC(=O)c1sccc1NC(=O)Cn1nnc(-c2ccc(C)cc2)n1	2.4*	-0.67	-0.21	12	4304	1332	2284
Cc1nc(N2CCOCC2)c2oc3ccccc3c2n1	4.6*	0.29	-0.19	2	13356*	1720	3340*
CCOC(=O)c1cc2c(=O)n3ccccc3nc2n(CCCOC)c1=NC(C)=O	4.7*	.	5.7	16	9064*	.	2596
COc1cccc(C(=O)Nc2ccc(-c3nc4ccccc4o3)c(O)c2)c1	-1.2	0.67	-0.43	-7	.	.	.
c1coc(-c2nc3nc4ccccc4nc3n2CC2CCCO2)c1 (stereo unspecified)	4.8*	.	.	22	10012*	1816	3456*
C/C=C/CSc1nc2c(c(=O)[nH]c(=O)n2C)n1Cc1ccc(C)cc1	20*	1	-0.2	-5	16484*	1496	6200*
O=c1/c(=C/c2cccc3ccccc23)sc2ncnn12	3.8*	0.43	-0.4	-9	6052	1796	3760
SMILES	D1 allo mod	hDAT+cocaine	WNV NS2B-NS3 inh	AP complement	D1 PAM confirm	D1 no dopamine	Isoprot counter
CC(=O)Cc1nsc(NC(=O)c2cccs2)n1	.	-0.55	.	.	.	.	.
CCOc1ccc(-c2noc(-c3ccncc3)n2)cc1OCC	11*	1	0.3	17	.	1596	3808*
CSc1nc2c(c(=O)[nH]c(=O)n2C)n1C/C=C(\C)Cl	15*	0.54	0.69	8	24712*	1588	6020*
c1ccc2c(c1)nc(-c1ccncc1)n1nnnc21	3.4	-0.28	1.3	-1	.	.	.
CCCCn1c(SCc2cccnc2)nc2c1c(=O)n(C)c(=O)n2C	1.7	0.5	-0.2	-3	.	.	.
Cn1c(SCc2ccccc2F)nc2cccnc21	7.4*	-0.26	0.6	-11	7412*	1864	2900*
Cc1ccc(S(=O)(=O)N2CC3CCC2C3)cc1 (stereo unspecified)	4.4*	0.93	-0.03	10	6724*	.	2088
CC1CCCCN1CCCNC(=O)c1ccc2c(=O)n(CCc3ccccc3)c(=O)[nH]c2c1 (stereo unspecified)	.	0.93	.	.	.	.	.
CCc1nc(N2CCCCC2)c2oc3ccccc3c2n1	6.3*	-0.61	-0.11	-1	6440*	1852	2916
COc1ccc(N2C(C)=CS/C2=C(/C#N)c2nnc(N3CCOCC3)n2-c2ccccc2)cc1	-0.17	0.16	-2.1	13	.	.	.
Cc1csc(NC(=O)c2cc3c(s2)CCCCC3)n1	.	-0.87	.	.	.	.	.
FC(F)Sc1nnc(-c2cccs2)n1-c1ccccc1	6.9*	-0.29	-0.65	8	13848*	1504	3332*
CCOC(=O)c1c(N)sc2c1CCCC2	5.2*	0.17	0.3	-10	15712*	1680	3320*
O=C(CSc1ncnc2c1oc1ccccc12)NCc1ccc(F)cc1	0.33	0.55	-0.06	-3	.	.	.
CN(C(=O)c1ccc(NC(=O)c2cnccn2)cc1)C1CCCCC1	-0.049	.	-0.25	18	.	.	.
O=C(Nc1ccc2c(c1)OCCO2)c1c(F)cccc1F	-1.8	-0.49	-0.75	3	.	.	.
COCCCNC(=O)CCN1C(=O)COc2ccccc21	0.61	-0.41	-1.3	0	.	.	.
CCn1c(SCc2ccc(Cl)cc2Cl)nc2nc3c(cc2c1=O)CCCC3	.	-1.8	.	.	.	.	.
Cc1ccc(Cn2nnc3c(=O)[nH]c(C4CCCN(S(=O)(=O)c5ccccc5)C4)nc32)cc1 (stereo unspecified)	.	-1.2	.	.	.	.	.
COc1ccc(NC(=O)c2ccc(NS(=O)(=O)c3c(C)noc3C)cc2)cc1OC	8.8*	-0.0083	0.78	9	5712*	1524	2272
Cc1cccc(-c2c3c(=O)n(C)c(=O)n(C)c3cn2C(C)C)c1	14*	.	-1.3	16	15796*	1340	3908*
COc1cc(NS(=O)(=O)c2ccc3c(c2)n(C)c(=O)n3C)cc(OC)c1	.	-0.043	.	.	.	.	.
CCOC(=O)c1c(-c2cccs2)csc1NC(=O)CN1CCOCC1	11*	-0.7	-0.21	7	19940*	1788	5404*
